In the library only some 1.4% were active in any assay of this set; here they are far more common.
APOBEC3A inh = blocks human APOBEC3A ssDNA deamination | AID 493011 | inhibition, % at 20 µM | recombinant A3A, FAM/TAMRA ssDNA deamination fluorescence | hit rate 0.41% among 330,000 | P31941;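 active means at least 40% inhibition at 20 µM here, with at most 30% in a related deaminase screen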
A3G deaminase = blocks human APOBEC3G single-stranded DNA deamination; recombinant A3G, ssDNA deamination FAM/TAMRA fluorescence; inhibition, % at 20 µM; hit rate 0.28% among 330,000;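 active means inhibition of at least 40% at 20 µM, with no more than 30% in the related APOBEC3A deaminase screen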
Target sequence (Q9HC16 whole entry, looked up): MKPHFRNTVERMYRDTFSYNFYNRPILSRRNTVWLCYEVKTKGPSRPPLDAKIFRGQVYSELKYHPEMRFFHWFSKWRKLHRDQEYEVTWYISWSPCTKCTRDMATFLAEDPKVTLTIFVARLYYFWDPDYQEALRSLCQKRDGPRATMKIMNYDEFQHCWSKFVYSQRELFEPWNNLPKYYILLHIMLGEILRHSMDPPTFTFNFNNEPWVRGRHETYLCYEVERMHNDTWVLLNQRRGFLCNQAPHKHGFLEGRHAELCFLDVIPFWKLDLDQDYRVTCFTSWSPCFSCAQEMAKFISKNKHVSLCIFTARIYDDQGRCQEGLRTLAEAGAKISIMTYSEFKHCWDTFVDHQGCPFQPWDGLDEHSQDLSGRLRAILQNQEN
APJ agonist = agonists of human APJ apelin receptor; P35414; CHO-K1 APJ PathHunter beta-arrestin, luminescence; 0% DMSO wells, 100% apelin; activation, % at 20 µM; hit rate 0.11% among 330,000; AID 2520;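 active means activation more than six SD over the plate average, tested at 20 µM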
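assay system = CHO-K1 APJ beta-arrestin complementation cell line | input = cell density 1000 per well | dosing = compound 20 µM once, DMSO 1% | timing = compound 90 min 25 °C, reagent 1 h | measured by = luminescence from split beta-galactosidase complementation, Galacton Star/Emerald II substrate | read-out basis = APJ agonist activity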
CXCR6 inh = blocks human CXCR6 beta-arrestin recruitment | inhibition, % at 20 µM | CHO-K1 PathHunter CXCR6 beta-arrestin, luminescence | AID 602244 | hit rate 0.36% among 360,000; in the data active means inhibition above about 34%, passing the limit was not always enough;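 further: antagonist mode with CXCL16 agonist at 10 nM final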
APJ antag = antagonists of human APJ apelin receptor; hit rate 0.32% among 330,000; P35414; inhibition, % at 20 µM; CHO-K1 APJ beta-arrestin complementation, luminescence;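 active means inhibition above about 40% at 20 µM, limit read from the data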;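 further: cells challenged with 10 nM apelin-13 agonist together with compound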
CCR6 antag = CCR6 (human) receptor antagonism; inhibition, % at 20 µM; CHO-K1 CCR6 PathHunter beta-arrestin, luminescence, CCL20-stimulated; hit rate 0.49% among 340,000; P51684;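 active means compounds whose inhibition of the agonist-driven luminescence signal at 20 µM reaches about 50%, limit read from the data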;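 further: cells stimulated with CCL20 at 14 nM final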
APOBEC3G confirm = confirmation of human APOBEC3G DNA deaminase inhibitors; shares compounds with A3G deaminase; recombinant A3G ssDNA deaminase, UDG/FAM-TAMRA fluorescence; inhibition, % at 20 µM; hit rate 72% among 890; AID 493152;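 active means inhibition reaching a set limit in any replicate at 20 µM, the limit being 80% of the first screen's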
UDG A3G counter = inhibits E. coli UDG, flagging false APOBEC3G inhibitors | shares compounds with A3G deaminase | UDG counterscreen, FAM/TAMRA oligo fluorescence | inhibition, % at 20 µM | 710 tested, under 10 active | AID 504715;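 active means compounds giving 40% or more inhibition at 20 µM in any one of the three replicates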;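 further: inhibitors lower the FAM signal released by uracil excision and alkaline cleavage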
Target sequence (P12295 whole entry, looked up): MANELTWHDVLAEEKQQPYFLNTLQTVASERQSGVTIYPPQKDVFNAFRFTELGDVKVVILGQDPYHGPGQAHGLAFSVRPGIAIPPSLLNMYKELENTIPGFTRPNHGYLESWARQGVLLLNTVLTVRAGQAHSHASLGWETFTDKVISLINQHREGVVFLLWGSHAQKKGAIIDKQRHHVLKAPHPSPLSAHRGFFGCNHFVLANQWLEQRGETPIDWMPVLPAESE
Numbers stand for hits; . = inactive; / = no result given; + = active, no number.

SMILES	APOBEC3A inh	A3G deaminase	APJ agonist	CXCR6 inh	APJ antag	CCR6 antag	APOBEC3G confirm	UDG A3G counter
O=S(=O)(c1ccc(=S)[nH]c1)N1CCOCC1	.	44.4	.	.	.	.	72.8	.
CN(C)S(=O)(=O)c1ccc2c(c1)c(=O)c(C(=O)NCCCN1CCCCCC1)cn2C	.	52	.	.	.	.	.	/
COc1ccccc1C(C)NC(=O)c1cc(=O)[nH]c2ccccc12 (stereo unspecified)	.	.	.	.	.	.	/	/
Cc1cc(C)c2[nH]c(=S)cc(C)c2c1	.	73	.	.	.	.	+	.
O=[N+]([O-])c1ccc(Cl)cc1Sc1cccc2cccnc12	.	.	.	.	.	.	/	/
CCCn1c2ccccc2c2nnc(SCC(=O)Nc3cc(C)on3)nc21	.	.	.	.	.	.	/	/
Cc1ccccc1C(=O)N1CCN(c2ccc(NC(=O)c3ccc4c(c3)OCCO4)cc2)CC1	.	.	.	.	.	.	/	/
CC1(C)Cc2ccccc2-c2n[nH]c(=S)n21	.	56.1	.	.	.	.	90.2	.
O=C(Nc1cc(S(=O)(=O)N2CCOCC2)ccc1Cl)c1cc2ccccc2o1	.	.	.	.	.	.	/	/
CCOC(=O)CSc1nc2c(sc(=S)n2-c2ccccc2)c(=O)n1-c1ccc(OC)cc1OC	.	41	.	.	.	.	28	.
COc1cc(/C=C2/C(=O)NN(c3ccc(Cl)c(Cl)c3)C2=O)cc([N+](=O)[O-])c1O	/	/	/	.	/	.	/	/
O=C(CSc1ccccc1)Nc1nnc(COc2ccc(Cl)cc2)s1	.	44	.	.	.	.	58	.
O=C1CCN(Cc2ccccc2)CCN1[C@H](CO)Cc1ccccc1	.	.	.	.	.	.	/	/
Cc1ccccc1NC(=S)c1ccc2ccccc2n1	.	42.0	.	.	.	.	39.9	.
CC[n+]1c(C)sc2sc3ccccc3c21	.	55	.	/	.	/	67	/
C=CCn1c(-c2csc3ccccc23)n[nH]c1=S	.	43	.	.	.	.	.	/
CCCCCCCCCn1c2c(c(=N)c3c1CCC3)CCC2	.	.	.	.	.	.	/	/
COc1ccc(Cn2nnnc2C(c2ccccc2Cl)N2CCC(C(N)=O)CC2)cc1 (stereo unspecified)	.	.	.	.	.	.	/	/
Cc1nc(SCc2ccc(O)c([N+](=O)[O-])c2)n[nH]1	.	.	.	.	.	.	/	/
C=CCn1c(-c2cc(Cl)ccc2OC)n[nH]c1=S	.	46	.	.	.	.	81	.
COc1ccccc1C(=O)NC(=O)COC(=O)c1ccc([N+](=O)[O-])cc1Cl	.	.	.	.	.	.	/	/
CN(Cc1ccccc1F)C(=O)c1ccccc1Sc1ccccc1C#N	.	.	.	.	.	.	/	/
COc1ccc(N(CC(=O)NC2CCCC2)C(=O)Cn2nnc(-c3ccc(F)cc3)n2)cc1	.	.	.	.	.	.	/	/
Cc1nc2scc(-c3ccccc3)c2c(=O)n1N=C1C=CC(=O)C=C1	.	65.3	.	/	.	99.2	92.7	.
Cc1ccccc1NC(=O)Cn1nnc2ccccc21	.	50	.	.	.	.	.	.
SMILES	APOBEC3A inh	A3G deaminase	APJ agonist	CXCR6 inh	APJ antag	CCR6 antag	APOBEC3G confirm	UDG A3G counter
O=S(=O)(c1cccc(-c2n[nH]c(=S)n2Cc2ccccc2)c1)N1CCOCC1	.	46.2	.	.	.	.	72.0	.
CCn1c(CSCc2ccccc2)n[nH]c1=S	.	41	.	.	.	.	85	.
CCCCCC1C(C(=O)OCC)C(=O)NC1(C(=O)OCC)C(=O)OCC (stereo unspecified)	/	/	/	.	/	.	/	/
COc1ccc(-c2nc(SC(C)C(=O)NCC3CCCO3)n[nH]2)cc1 (stereo unspecified)	.	.	.	.	.	.	/	/
O=c1c2ccccc2sn1-c1ccc(S(=O)(=O)N2CCCC2)cc1	.	77.9	.	.	.	.	82.5	/
Cc1nc(SCc2ccc(O)c([N+](=O)[O-])c2)c([N+](=O)[O-])[nH]1	.	63	.	.	.	.	58	.
O=C(OCC(=O)c1c[nH]c2ccccc12)c1ccc(F)c(S(=O)(=O)N2CCOCC2)c1	/	/	/	.	/	/	/	/
O=c1[nH]c(CSc2nnc3ccccn23)nc2cc(C(F)(F)F)ccc12	.	.	.	/	.	/	/	/
CCOC(=O)C1(COCc2ccccc2)CCCCC1=O (stereo unspecified)	/	/	/	.	/	/	/	/
Cc1nn(-c2ccc(F)cc2)c(-n2cccc2)c1C(=O)N1CCN(C(=O)c2ccco2)CC1	.	.	.	.	.	.	/	/
Cc1cc(-c2n[nH]c(=S)n2-c2ccc(F)cc2)nn1C	.	62.6	.	.	.	.	59.9	.
O=c1c2cc(F)ccc2sn1-c1ccccc1	.	86	.	.	.	.	88	.
c1cnc2ccc3ncccc3c2c1	.	.	.	.	.	.	/	/
CC[n+]1c(/C=C2\C=C(C)CC(C)(C)C2)sc2ccccc21	.	50.1	.	.	.	.	56.9	/
COC(=O)C(C)Sc1ncnc2c1nnn2-c1ccc(F)cc1 (stereo unspecified)	.	.	.	.	.	.	/	/
O=C(NCCN1CCOCC1)/C(=C\c1ccc(F)cc1)NC(=O)c1ccccc1	.	.	.	.	.	.	/	/
COc1ccc(-n2nnc3c(SC(C(C)=O)C(=O)N(C)C)ncnc32)cc1 (stereo unspecified)	.	51.4	.	.	.	.	.	.
Cc1onc(-c2ccccc2)c1C(=O)Nc1nnc(COc2ccc(Cl)cc2)s1	.	58	.	.	.	.	38	.
CCCCCCNC(=O)N[C@@H](C(=O)NCCC[C@H]1CN2C(=NC[C@@H]2Cc2ccccc2)N1CCc1cccc(OC)c1)C(C)C	.	54	.	/	.	.	32	/
Cc1nn(C(=O)N2CCOCC2)c(C)c1C	.	62	.	.	.	.	.	/
Cc1cccc(-n2c(-c3ccco3)n[nH]c2=S)c1	.	54	.	.	.	.	60	.
CC1CCCCN1C(=O)COC(=O)CNC(=O)c1ccc(Cl)cc1Cl (stereo unspecified)	.	.	.	.	.	.	/	/
O=c1c2ccccc2sn1-c1ccc(S(=O)(=O)N2CCCCC2)cc1	.	64.0	.	.	.	.	65.2	.
O=C1c2c(O)cccc2Cc2cccc(O)c21	.	67	.	.	.	.	78	.

Screening data from PubChem BioAssay.
